Assay [1] concerns the target T1, Polyunsaturated fatty acid 5-lipoxygenase (Homo sapiens) (UniProt P09917).
T1 sequence (whole entry): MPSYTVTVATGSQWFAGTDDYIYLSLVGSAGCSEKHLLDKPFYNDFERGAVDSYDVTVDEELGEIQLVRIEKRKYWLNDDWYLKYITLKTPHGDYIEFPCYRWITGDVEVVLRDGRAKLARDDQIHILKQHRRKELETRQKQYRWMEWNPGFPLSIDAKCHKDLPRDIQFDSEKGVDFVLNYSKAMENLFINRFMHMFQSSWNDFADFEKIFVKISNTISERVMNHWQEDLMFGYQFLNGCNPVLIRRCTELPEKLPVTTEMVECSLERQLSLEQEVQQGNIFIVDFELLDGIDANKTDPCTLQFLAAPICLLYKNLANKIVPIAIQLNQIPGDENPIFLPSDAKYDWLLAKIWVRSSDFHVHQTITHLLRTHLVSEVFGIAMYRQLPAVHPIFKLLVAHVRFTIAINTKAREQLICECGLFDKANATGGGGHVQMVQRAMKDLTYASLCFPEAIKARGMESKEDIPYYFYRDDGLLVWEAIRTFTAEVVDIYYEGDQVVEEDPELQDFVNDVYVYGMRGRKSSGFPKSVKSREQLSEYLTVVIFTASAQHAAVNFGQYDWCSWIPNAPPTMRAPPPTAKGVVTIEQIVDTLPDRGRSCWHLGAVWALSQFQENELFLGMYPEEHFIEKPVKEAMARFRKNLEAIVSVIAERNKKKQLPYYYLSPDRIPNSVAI
Put plainly: Inhibition of human recombinant 5-LO assessed as product formation at 3 uM by cell-free assay relative to control; values are per cent of control.

Assay [2] has as its target T1, Polyunsaturated fatty acid 5-lipoxygenase (Homo sapiens). Put plainly: Inhibition of 5-LO in human neutrophils assessed as product formation at 3 uM by cell-intact assay relative to control in presence of 2.5 uM A23187 ionophore; values are per cent of control.
The target in assay [3] is T2, Polyunsaturated fatty acid 5-lipoxygenase (Homo sapiens, UniProt P09917).
T2 sequence (P09917 whole entry): T1 sequence (whole entry)
The assay is described as follows: Inhibition of 5-LO in human neutrophils assessed as product formation by cell-intact assay relative to control in presence of 20 uM A23187/AA ionophore. The method in brief:
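Intact human neutrophils, 5 × 10^6 cells/mL, stimulated with 2.5 μM A23187 plus 20 μM exogenous AA. 5-LO products quantified by HPLC or UPLC–MS/MS relative to vehicle control. IC50 from sigmoidal variable-slope fit, means ± SE, n = 3.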

For assay [4], the target named is T2, Polyunsaturated fatty acid 5-lipoxygenase. Put plainly: Inhibition of 5-LO in human neutrophils assessed as product formation by cell-intact assay relative to control in presence of 2.5 uM A23187 ionophore. Put shortly: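 Intact human neutrophils, 5 × 10^6 cells/mL, stimulated with 2.5 μM A23187. 5-LO products analysed by HPLC or UPLC–MS/MS and expressed relative to DMSO vehicle control. Means ± SE, n = 3 or 4; IC50 from sigmoidal variable-slope fit.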

Assay [5] is described as follows: Inhibition of pig brain GSK3 using YRRAAVPPSPSLSRHSSPHQSpEDEEE substrate by cell-free assay. On the set-up: species or system Sus scrofa.
Assay [6] concerns the target T2, Polyunsaturated fatty acid 5-lipoxygenase. Put plainly: Inhibition of human recombinant 5-LO assessed as product formation by cell-free assay relative to control. The method in brief: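 Partially purified human recombinant 5-LO (ATP-agarose eluate, 0.5–2 μg) in PBS-EDTA with 1 mM ATP. Preincubated with vehicle or compound 10 min at 4 °C, prewarmed 30 s at 37 °C, then started with 2 mM CaCl2 and 20 μM AA. Products analysed by HPLC. Means ± SE, n = 3 or 4; IC50 by sigmoidal variable-slope fit.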

The target in assay [7] is T3, Prostaglandin G/H synthase 1 (Ovis aries) (UniProt P05979).
T3 sequence (whole entry): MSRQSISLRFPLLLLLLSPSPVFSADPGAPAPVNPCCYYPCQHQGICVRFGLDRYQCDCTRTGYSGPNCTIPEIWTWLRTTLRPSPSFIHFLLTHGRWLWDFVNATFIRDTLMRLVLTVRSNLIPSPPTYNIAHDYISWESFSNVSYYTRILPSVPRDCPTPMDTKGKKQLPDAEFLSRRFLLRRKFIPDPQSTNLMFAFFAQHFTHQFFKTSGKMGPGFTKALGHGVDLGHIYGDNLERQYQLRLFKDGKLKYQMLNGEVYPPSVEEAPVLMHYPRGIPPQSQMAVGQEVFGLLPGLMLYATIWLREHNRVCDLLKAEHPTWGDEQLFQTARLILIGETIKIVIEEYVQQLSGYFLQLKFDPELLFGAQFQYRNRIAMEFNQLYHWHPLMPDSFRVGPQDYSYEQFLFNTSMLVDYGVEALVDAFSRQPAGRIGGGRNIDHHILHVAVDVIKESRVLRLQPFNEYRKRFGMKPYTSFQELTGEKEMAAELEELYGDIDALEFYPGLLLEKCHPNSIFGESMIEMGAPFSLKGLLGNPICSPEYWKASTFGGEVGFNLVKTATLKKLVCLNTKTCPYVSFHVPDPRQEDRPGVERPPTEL
Put plainly: Inhibition of ovine COX1 using arachidonic acid at 10 uM after 5 mins by HPLC analysis. The method in brief:
(§1)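 Enzyme (ovine COX-1) or A549 microsomal preparation (human mPGES-1) given compound or reference inhibitor 10 min before reaction start. Activity expressed as % of 0.1% DMSO vehicle control, read-outs 12-HHT (COX-1) and PGE2 (mPGES-1). Means ± SE, n = 3.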

Assay [8] addresses T4, Prostaglandin E synthase (Homo sapiens) (UniProt O14684).
T4 sequence (whole entry): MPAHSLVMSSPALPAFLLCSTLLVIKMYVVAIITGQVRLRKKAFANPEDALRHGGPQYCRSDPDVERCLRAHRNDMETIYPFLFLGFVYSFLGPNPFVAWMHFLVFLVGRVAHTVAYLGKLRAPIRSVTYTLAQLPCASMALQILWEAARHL
Put plainly: Inhibition of human mPGES1 from human A549 cells assessed as PGE2 at 10 uM after 15 mins by HPLC. Type of assay: cell-based. The method in brief:
as §1

For assay [9], the target named is T1, Polyunsaturated fatty acid 5-lipoxygenase (Homo sapiens). The assay is described as follows: Binding affinity to human recombinant 5-LO ATP-bindng site using ATP-agaarose column in S40 fraction of Escherichia coli. The method in brief: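 E. coli S40 fraction (40,000 × g supernatant) bound to ATP-agarose for 10 min at 4 °C. Pellets washed 3× with PBS-1 mM EDTA, then exposed to vehicle (0.1% DMSO) or compound for 30 min at 4 °C. Eluates and pellet-bound 5-LO resolved by SDS-PAGE and Western blot. Representative of three experiments.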

Another assay concerns SH-SY5Y. Put plainly: Anticancer activity against human SH-SY5Y cells assessed as reduction in cell viability. It counts as functional, cell-based.

Calls of active or inactive are those of the source. The calls are words filed in the database; no cut-off is given here.

Consider `O=C1Nc2c(Br)cccc2/C1=C1/Nc2cc(C(=O)O)ccc2/C1=N\O`, for which the figures for the residual activity in [1] and in [2] were 77.1% and 123%, respectively.
As to `CN1CCN(CCO/N=C2/C(=C3/C(=O)Nc4cc(Br)ccc43)Nc3ccccc32)CC1`, the residual activity in assay [1] was determined as 82.1%; in [2] it was 91.1%.
Take `O=C1Nc2cc(Br)ccc2/C1=C1/Nc2ccccc2/C1=N\OCC(O)CO` (configuration not stated): the residual activity in assay [1] came out at 58%; in [2], 77.7%.
On to `O=Nc1c(-c2c(O)[nH]c3ccccc23)[nH]c2cc(Br)ccc12`, for which the residual activity came to 43.9% in [1] and 111% in assay [2].
Regarding `O=C1Nc2cc(Br)ccc2/C1=C1/Nc2ccccc2/C1=N\OCCN1CCN(CCO)CC1`, the residual activity in assay [1] is 89.3%; in assay [2], 119%.
In the case of `O=C1Nc2c(cccc2C(F)(F)F)/C1=C1/Nc2ccccc2/C1=N\O`, the residual activity is 68% in [1] and 92.6% in assay [2].
In the same order, the values of `O=C1Nc2c(Br)cccc2/C1=C1/Nc2ccccc2C1=O` are 85.4% and 110%.
Consider `O=Nc1c(-c2c(O)[nH]c3ccccc23)[nH]c2ccccc12` [INDIRUBIN-3-MONOXIME], for which the residual activity in [1] is 78.4%; in assay [2] it was 92.2%. Also, the IC50 amounted to 8.2 µM in [3], 11.1 µM in assay [4], 0.022 µM in [5] and 15 µM in assay [6].
For `O=C1Nc2c(Br)cccc2/C1=C1/Nc2cc(C(=O)O)ccc2C1=O`, the residual activity was found to be 80% in [1] and 105% in [2].
As to `O=C1Nc2cc(Br)ccc2/C1=C1/Nc2ccccc2/C1=N\OCCO`, the residual activity in [1] came out at 88.3%; in assay [2] it was 81.5%.
Take `CC(=O)O/N=C1/C(=C2/C(=O)Nc3c(Br)cccc32)Nc2ccccc21`: the residual activity in assay [1] came out at 79.2%; in [2], 112%.
In the same order, the values of `COC(=O)c1ccc2c(c1)C(=N\O)/C(=C1/C(=O)Nc3c(Br)cccc31)N2` are 72.8% and 99.1%.
As for `COc1ccc2c(c1)c(CC(=O)O)c(C)n2C(=O)c1ccc(Cl)cc1`, in [7], the inhibition result is “Active”.
For the molecule `O=C1Nc2cc(Br)ccc2/C1=C1/Nc2ccccc2/C1=N\OCCN1CCCC1`, the residual activity in [1] was found to be 75.1%; in [2], 127%.
`CC(C)c1ccc2c(c1)c(SC(C)(C)C)c(CC(C)(C)C(=O)O)n2Cc1ccc(Cl)cc1`: in assay [8], the inhibition result is “Active”.
Consider `O=C1Nc2ccc(Br)cc2/C1=C1/Nc2ccccc2/C1=N\O` [INDIRUBIN 2], for which the residual activity worked out at 62.3% in [1] and 51.1% in [2]. Besides, the IC50 in assay [3] stood at 3.3 µM; in [4], 2.6 µM; in assay [6] it was 5.6 µM.
Consider `CN(CCO/N=C1/C(=C2/C(=O)Nc3cc(Br)ccc32)Nc2ccccc21)CC(O)CO` (configuration not stated), for which the residual activity in assay [1] was 71.5%; in assay [2], 87%.
For `O=C1Nc2cc(Br)ccc2/C1=C1/Nc2ccccc2/C1=N\OCCN1CCOCC1` the same measures were 60.3% and 62.7%.
Turning to `O=C1Nc2c(F)cccc2/C1=C1/Nc2ccccc2/C1=N\O`, the residual activity amounted to 58.1% in assay [1] and 50.4% in [2]. Also, the IC50 came out at 3.3 µM in [3], 5 µM in [4] and 3.7 µM in [6].
Regarding `CN1C(=O)/C(=C2\Nc3ccccc3\C2=N/O)c2cccc(Br)c21`, the residual activity is 97.7% in assay [1] and 122% in assay [2]. Further, in assay [9], the result was inactive.
With `O=C1Nc2c(Br)cccc2/C1=C1/Nc2ccc(/C=N/O)cc2C1=O`, the figures for the residual activity in [1] and in assay [2] were 80% and 95.1%, respectively.
Take `CC(c1cc2ccccc2s1)N(O)C(N)=O` (configuration not stated): the residual activity in assay [2] came to 37.9%.
In the case of `O=C1Nc2c(Cl)cccc2/C1=C1/Nc2ccccc2/C1=N\O`, the residual activity in assay [1] came out at 65.8%; in assay [2], 67.4%. In addition, the IC50 in [3] stood at 3.1 µM; in assay [4] it was 4.9 µM; in [6], 4.9 µM.
`CO/N=C1/C(=C2/C(=O)Nc3c(Br)cccc32)Nc2ccccc21`: the residual activity in assay [1] stood at 82.9%; in assay [2], 120%.
For the molecule `O=C1Nc2c(Br)cccc2/C1=C1/Nc2ccccc2/C1=N\O`, the residual activity in assay [1] is 68.9%; in assay [2], 43%. In addition, the EC50 with SH-SY5Y was 8 µM. Besides, the values for the IC50 in [3], in [4] and in assay [6] were 3.6 µM, 1.7 µM and 5.8 µM, respectively.
Consider `O=C1Nc2cc(Br)ccc2/C1=C1/Nc2ccccc2/C1=N\OCCN1CCNCC1`, for which the values for the residual activity in assay [1] and in [2] were 76.2% and 64.7%, respectively.

Broadly, the residual activity is the signal under treatment as a percentage of the control signal. The IC50 is the concentration that inhibits the measured activity by half. By EC50 is commonly meant the concentration needed to bring the measured effect to its halfway point.

For the origin of these results see ChEMBL document CHEMBL3259773, “Indirubin core structure of glycogen synthase kinase-3 inhibitors as novel chemotype for intervention with 5-lipoxygenase” (J Med Chem, 2014).
